Assays:
[1] = biological target: T1, Adenosine receptor A1 (Homo sapiens) (UniProt P30542); assay: Inhibition of [3H]DPCPX binding to human Adenosine A1 receptor at 10e-6 M
T1 sequence (whole entry): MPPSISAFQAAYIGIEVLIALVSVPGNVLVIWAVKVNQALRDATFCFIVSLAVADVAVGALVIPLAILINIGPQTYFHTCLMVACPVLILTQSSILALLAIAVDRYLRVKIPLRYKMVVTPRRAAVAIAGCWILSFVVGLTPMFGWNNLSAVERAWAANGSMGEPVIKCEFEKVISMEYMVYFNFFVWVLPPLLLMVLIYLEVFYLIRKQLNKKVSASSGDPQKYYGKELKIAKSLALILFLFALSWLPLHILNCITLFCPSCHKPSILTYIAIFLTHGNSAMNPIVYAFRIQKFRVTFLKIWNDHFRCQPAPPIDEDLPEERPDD
Outline: (§1)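 Human A1 receptors expressed in CHO-cell membranes, incubated 60 min at 25 °C in 50 mM Tris-HCl (pH 7.4) with the compound at a fixed concentration. Conditions were [3H]CCPA ~1.0 nM with 20 µg protein, or [3H]DPCPX ~1.6 nM with 10 µg protein. Nonspecific binding was defined with 10 µM DPCPX, and samples were filtered and counted. Results are % specific binding remaining, as means of three experiments in duplicate.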

[2] = biological target: T1, Adenosine receptor A1 (Homo sapiens); assay: Inhibition of [3H]CCPA binding to human Adenosine A1 receptor at 10e-7 M; outline: as §1
[3] = biological target: T1, Adenosine receptor A1 (Homo sapiens); assay: Inhibition of [3H]CCPA binding to human Adenosine A1 receptor at 10e-6 M; outline: as §1
[4] = biological target: T1, Adenosine receptor A1 (Homo sapiens); assay: Association half life for [3H]CCPA binding to Adenosine A1 receptor in the presence of compound
Outline: (§2)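 Kinetics on membranes (30 µg) from CHO cells expressing recombinant human A1 receptors, using [3H]CCPA at 1 nM, with or without compound. Association was started by adding membranes to the radioligand. For dissociation, membranes were preloaded with radioligand for 60 min at 25 °C, then 100 µM 8-cyclopentyltheophylline was added. Bound ligand was separated by GF/B filtration and counted by scintillation; t1/2 and rate constants were derived.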

[5] = biological target: T1, Adenosine receptor A1 (Homo sapiens); assay: Dissociation constant for [3H]-CCPA binding to Adenosine A1 receptor in the presence of compound; outline: as §2
[6] = biological target: T1, Adenosine receptor A1 (Homo sapiens); assay: Association constant for [3H]CCPA binding to Adenosine A1 receptor in the presence of compound; outline: as §2
[7] = biological target: T1, Adenosine receptor A1 (Homo sapiens); assay: Dissociation half life of [3H]CCPA binding to Adenosine A1 receptor; outline: as §2
[8] = biological target: T1, Adenosine receptor A1 (Homo sapiens); assay: Association half life for [3H]-CCPA binding to Adenosine A1 receptor in the presence of compound; outline: as §2
[9] = biological target: T1, Adenosine receptor A1 (Homo sapiens); assay: Dissociation half life for [3H]CCPA binding to Adenosine A1 receptor in the presence of compound; outline: as §2

| Compound | Specific binding [1] | Specific binding [2] | Specific binding [3] | T1/2 [4] | Koff [5] | k on [6] | T1/2 [7] | T1/2 [8] | T1/2 [9] |
| --- | --- | --- | --- | --- | --- | --- | --- | --- | --- |
| CCC/N=c1/nc(-c2ccccc2)n(-c2cccc(C)c2)s1 | 126% | 97% | 29% | – | – | – | – | – | – |
| C/N=c1/nc(-c2ccccc2)n(-c2cccc(C)c2)s1 | 132% | 96% | 23% | – | – | – | – | – | – |
| c1ccc(C/N=c2\nc(-c3ccccc3)n(-c3ccccc3)s2)cc1 | 124% | 101% | 43% | – | – | – | – | – | – |
| c1ccc(-c2n/c(=N/C3CCCC3)sn2-c2ccccc2)cc1 | 123% | 100% | 25% | 2.9 min | 0.058 min⁻¹ | 4.17e+06 M⁻¹ s⁻¹ | 12 min | – | – |
| Cc1cccc(-n2s/c(=N\C(C)C)nc2-c2ccccc2)c1 | 121% | 100% | 29% | – | – | – | – | – | – |
| CCCC/N=c1/nc(-c2ccccc2)n(-c2cccc(C)c2)s1 | 114% | 99% | 36% | – | – | – | – | – | – |
| CCCC/N=c1/nc(-c2ccccc2)n(-c2ccccc2)s1 | 126% | 101% | 27% | – | – | – | – | – | – |
| OCCC/N=c1/nc(-c2ccccc2)n(-c2ccccc2)s1 | 127% | 106% | 27% | – | – | – | – | – | – |
| CCC/N=c1/nc(-c2ccccc2)n(-c2ccccc2)s1 | 135% | 98% | 26% | – | – | – | – | – | – |
| CC/N=c1/nc(-c2ccccc2)n(-c2ccccc2)s1 | 134% | 99% | 20% | – | – | – | – | – | – |
| Cc1cccc(-n2s/c(=N\c3ccccc3)nc2-c2ccccc2)c1 | 107% | 96% | 89% | – | – | – | – | – | – |
| CC(C)/N=c1/nc(-c2ccccc2)n(-c2ccccc2)s1 | 126% | 97% | 23% | – | – | – | – | – | – |
| CC/N=c1/nc(-c2ccccc2)n(-c2cccc(C)c2)s1 | 125% | 100% | 24% | – | – | – | – | – | – |
| Cc1cccc(-n2s/c(=N/C3CCCC3)nc2-c2ccccc2)c1 | 101% | 96% | 35% | – | – | – | – | – | – |
| Cc1cccc(-n2s/c(=N\Cc3ccccc3)nc2-c2ccccc2)c1 | 116% | 99% | 66% | – | – | – | – | – | – |
| c1ccc(/N=c2/nc(-c3ccccc3)n(-c3ccccc3)s2)cc1 | 106% | 104% | 66% | – | – | – | – | – | – |
| Cc1cccc(-n2s/c(=N/CCCO)nc2-c2ccccc2)c1 | 142% | 97% | 29% | – | – | – | – | – | – |
| C/N=c1\nc(C2C=CC=CC2)n(C2C=CC=CC2)s1 (configuration not stated) | 122% | 97% | 16% | – | 0.056 min⁻¹ | 5.83e+06 M⁻¹ s⁻¹ | – | 2 min | 12.4 min |
